Test results reported in paper PMC3108854 (Molecular and biochemical parasitology, 2010).
One block for each molecule: values may come before it.

Key:
Pf dUTPase = target: T1, Pf dUTPase (Plasmodium falciparum, UniProt Q8II92); assay: dUTPase biochemical assay
T1 sequence (Q8II92 1-173): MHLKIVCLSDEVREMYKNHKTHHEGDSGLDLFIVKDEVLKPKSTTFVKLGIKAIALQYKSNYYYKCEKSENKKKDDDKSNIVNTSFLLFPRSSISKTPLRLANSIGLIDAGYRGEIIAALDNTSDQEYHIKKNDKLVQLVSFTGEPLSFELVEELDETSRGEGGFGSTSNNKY

P. falciparum strain 3d7 = assay: erythrocyte-based P. falciparum strain 3d7 infection; assay type: cell-based; settings: Plasmodium falciparum, 3D7, read-out: EC50 against P. falciparum in vitro
Summary of the method: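 P. falciparum was grown in erythrocytes. The primary screen used 1.25 μM, and ≥50% growth inhibition counted as a hit. Hits were retested in 8-point dose-response curves for EC₅₀ against sulfadoxine-resistant 3D7 and multidrug-resistant W2. Compounds with CC₅₀/EC₅₀ <5 (Huh7 cells) or that quenched fluorescence were excluded.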

[1] = target: Pf Adenylosuccinate Synthase (Plasmodium falciparum, UniProt Q9U8D3); assay: adenylosuccinate synthetase biochemical assay
[2] = target: T2, Pf N-Myristoyl Transferase (Plasmodium falciparum, UniProt Q8ILW6); assay: N-myristoyltransferase biochemical assay; settings: read-out: NMT IC50, positive control
T2 sequence (Q8ILW6 1-410): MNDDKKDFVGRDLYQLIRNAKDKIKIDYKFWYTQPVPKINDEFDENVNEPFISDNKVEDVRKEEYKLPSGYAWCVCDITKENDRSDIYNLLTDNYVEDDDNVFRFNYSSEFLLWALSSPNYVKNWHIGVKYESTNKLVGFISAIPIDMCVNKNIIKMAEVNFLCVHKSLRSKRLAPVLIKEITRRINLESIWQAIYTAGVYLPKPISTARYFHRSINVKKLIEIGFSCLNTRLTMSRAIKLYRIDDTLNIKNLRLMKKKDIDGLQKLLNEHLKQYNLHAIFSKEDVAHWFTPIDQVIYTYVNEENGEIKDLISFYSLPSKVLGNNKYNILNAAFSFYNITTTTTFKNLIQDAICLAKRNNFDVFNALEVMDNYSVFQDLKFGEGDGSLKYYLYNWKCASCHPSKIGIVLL

Chain of Pf Adenylosuccinate Synthase (Q9U8D3 whole entry): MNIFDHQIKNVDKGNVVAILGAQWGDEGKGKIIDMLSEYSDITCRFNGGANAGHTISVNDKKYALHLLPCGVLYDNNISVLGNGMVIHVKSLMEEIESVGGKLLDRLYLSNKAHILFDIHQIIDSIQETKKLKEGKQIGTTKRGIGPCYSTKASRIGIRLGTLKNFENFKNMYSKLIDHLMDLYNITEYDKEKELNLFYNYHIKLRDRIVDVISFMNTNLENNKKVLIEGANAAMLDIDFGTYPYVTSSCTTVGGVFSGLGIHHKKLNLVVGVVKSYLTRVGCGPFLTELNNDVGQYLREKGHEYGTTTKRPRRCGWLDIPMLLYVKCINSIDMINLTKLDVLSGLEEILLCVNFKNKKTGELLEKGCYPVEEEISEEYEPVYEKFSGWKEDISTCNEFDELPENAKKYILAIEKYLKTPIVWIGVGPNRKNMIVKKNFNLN

IC50 (Pf dUTPase): 2.4 µM
SMILES: O=c1ccn([C@H]2C[C@H](O)[C@@H](COC(c3ccccc3)(c3ccccc3)c3ccccc3)O2)c(=O)[nH]1 [2′-deoxy-5′-O-(triphenylmethyl)uridine]

EC50 (P. falciparum strain 3d7): ~7.05 µM
SMILES: O=P(O)(O)C(O)(Cc1ccccc1)P(=O)(O)O [(1-hydroxy-2-phenylethylidene)bis-phosphonic acid]

SMILES: O=CN(O)CC(=O)O [Hadacidin]
IC50 [1]: 62 µM

IC50 [2]: ~3 µM
SMILES: O=C(O)C1=CC(=C(c2ccc(O)c(C(=O)O)c2)c2ccc(O)c(C(=O)O)c2)C=CC1=O [aurintricarboxylate]
